36 compounds from ChEMBL document CHEMBL2331457, “Synthesis and biological evaluation of 2-(arylethynyl)quinoline derivatives as mGluR5 antagonists for the treatment of neuropathic pain” (Bioorg Med Chem Lett, 2013) can be followed below.

The inhibition is the percentage by which the read-out fell short of the control. As usually defined, the IC50 is the concentration at which inhibition is half-maximal. A word on the bioavailability: it is the share of a dose that reaches the circulation, judged against a reference dose that is usually intravenous. As usually defined, the half-life is the time in which the quantity being followed falls by half. Read a low half-life as fast loss. For orientation: Tmax means the time from dosing to the highest level. The Cmax is the maximum level reached in the sampled fluid or tissue. In general, clearance refers to a measure of how efficiently the substance is removed, as volume per time. Low values mean a low capacity for elimination, high ones a high capacity for elimination.

Data set [1] deals with T1, Metabotropic glutamate receptor 5 (Homo sapiens, UniProt P41594). Put plainly: Antagonist activity at human mGluR5 expressed in HEK293 cells assessed as inhibition of L-glutamate-induced calcium mobilization at 1 uM by FDSS6000 assay. It is filed as functional, cell-based. The procedure, abridged: (§1)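 HEK cells stably expressing mGluR5, grown in DMEM with 10% FBS, penicillin, streptomycin and puromycin (10 µg/mL) at 37 °C, 5% CO₂. Cells seeded at 40,000/well, incubated 18 h, then loaded with Calcium-5 dye. In the FDSS6000 fluorescence assay, receptor activated with L-glutamate in HBSS in the presence of various concentrations of test compound. Read-out is inhibition of the Ca²⁺ signal.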
Target sequence in this assay (P41594 21-1212 limits assumed): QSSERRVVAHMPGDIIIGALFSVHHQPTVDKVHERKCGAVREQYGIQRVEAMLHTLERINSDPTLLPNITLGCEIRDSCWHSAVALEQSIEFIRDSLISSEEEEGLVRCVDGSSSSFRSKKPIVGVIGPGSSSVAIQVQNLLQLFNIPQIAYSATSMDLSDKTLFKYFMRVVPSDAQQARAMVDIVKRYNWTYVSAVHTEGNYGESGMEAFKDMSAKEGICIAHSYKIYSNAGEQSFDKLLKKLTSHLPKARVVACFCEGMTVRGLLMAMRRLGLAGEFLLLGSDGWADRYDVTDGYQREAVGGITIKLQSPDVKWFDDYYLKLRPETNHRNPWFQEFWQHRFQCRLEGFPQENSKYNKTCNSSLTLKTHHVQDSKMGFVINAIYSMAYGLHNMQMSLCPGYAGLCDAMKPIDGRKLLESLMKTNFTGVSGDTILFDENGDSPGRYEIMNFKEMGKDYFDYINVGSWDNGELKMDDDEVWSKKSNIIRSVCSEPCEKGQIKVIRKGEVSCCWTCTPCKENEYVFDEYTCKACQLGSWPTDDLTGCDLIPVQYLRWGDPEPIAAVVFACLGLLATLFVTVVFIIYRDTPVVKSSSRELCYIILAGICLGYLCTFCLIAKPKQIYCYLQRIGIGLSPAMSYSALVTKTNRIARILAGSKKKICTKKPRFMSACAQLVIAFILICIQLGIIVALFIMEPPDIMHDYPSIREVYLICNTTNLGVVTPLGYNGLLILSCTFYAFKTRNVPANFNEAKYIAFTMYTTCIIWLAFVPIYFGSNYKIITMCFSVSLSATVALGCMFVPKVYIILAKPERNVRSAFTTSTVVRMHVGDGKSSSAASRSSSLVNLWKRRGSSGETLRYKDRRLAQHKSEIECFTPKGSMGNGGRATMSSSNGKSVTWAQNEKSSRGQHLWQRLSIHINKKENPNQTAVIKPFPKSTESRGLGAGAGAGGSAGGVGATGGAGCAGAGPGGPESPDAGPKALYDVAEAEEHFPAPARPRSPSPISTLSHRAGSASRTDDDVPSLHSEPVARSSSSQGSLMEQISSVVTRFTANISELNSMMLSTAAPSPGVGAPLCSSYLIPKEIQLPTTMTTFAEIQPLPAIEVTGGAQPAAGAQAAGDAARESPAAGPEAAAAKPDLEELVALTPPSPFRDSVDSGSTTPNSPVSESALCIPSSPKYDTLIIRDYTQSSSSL

Data set [2] has as its target T1, Metabotropic glutamate receptor 5. As to the kind of experiment: Antagonist activity at human mGluR5 expressed in HEK293 cells assessed as inhibition of L-glutamate-induced calcium mobilization at 10 uM by FDSS6000 assay. The class given is functional, cell-based. A digest of the protocol:
as §1
Target sequence in this assay (P41594 21-1212 limits assumed): as above

For the next data set, the target named is CYP2D6 (Homo sapiens, UniProt P10635). Put plainly: Inhibition of CYP2D6 (unknown origin) assessed as residual activity at 10 uM. It is filed as ADME. To be noted: read-out: Activity. The procedure, abridged:
(§2)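 CYP2D6, CYP2C9 and CYP3A4 each tested with compound at 10 µM; read-out is percent enzyme activity remaining.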

The nature of data set [3]: Metabolic stability in human liver microsomes assessed as compound remaining at 1 uM after 30 mins. It is filed as ADME, Microsome. To be noted: read-out: Stability. The procedure, abridged: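 Compound at 1 µM incubated with human liver microsomes for 30 min; read-out is percent of parent remaining.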
(In general: Liver microsomes are a subcellular fraction often used to study metabolism.)

A further data set deals with CYP2C9 (Homo sapiens, UniProt P11712). Put plainly: Inhibition of CYP2C9 (unknown origin) assessed as residual activity at 10 uM. It is filed as ADME. To be noted: read-out: Activity. A digest of the protocol:
as §2

Another data set concerns the target CYP3A4 (Homo sapiens, UniProt P08684). As to the kind of experiment: Inhibition of CYP3A4 (unknown origin) assessed as residual activity at 10 uM. The class given is ADME. The settings on record: read-out: Activity. The procedure, abridged:
as §2

Data set [4] has as its target T1, Metabotropic glutamate receptor 5. Put plainly: Antagonist activity at human mGluR5 expressed in HEK293 cells assessed as inhibition of L-glutamate-induced calcium mobilization by FDSS6000 assay. Background: A change in cytosolic calcium serves as a functional read-out for many receptors and channels.
Target sequence in this assay (P41594 whole entry): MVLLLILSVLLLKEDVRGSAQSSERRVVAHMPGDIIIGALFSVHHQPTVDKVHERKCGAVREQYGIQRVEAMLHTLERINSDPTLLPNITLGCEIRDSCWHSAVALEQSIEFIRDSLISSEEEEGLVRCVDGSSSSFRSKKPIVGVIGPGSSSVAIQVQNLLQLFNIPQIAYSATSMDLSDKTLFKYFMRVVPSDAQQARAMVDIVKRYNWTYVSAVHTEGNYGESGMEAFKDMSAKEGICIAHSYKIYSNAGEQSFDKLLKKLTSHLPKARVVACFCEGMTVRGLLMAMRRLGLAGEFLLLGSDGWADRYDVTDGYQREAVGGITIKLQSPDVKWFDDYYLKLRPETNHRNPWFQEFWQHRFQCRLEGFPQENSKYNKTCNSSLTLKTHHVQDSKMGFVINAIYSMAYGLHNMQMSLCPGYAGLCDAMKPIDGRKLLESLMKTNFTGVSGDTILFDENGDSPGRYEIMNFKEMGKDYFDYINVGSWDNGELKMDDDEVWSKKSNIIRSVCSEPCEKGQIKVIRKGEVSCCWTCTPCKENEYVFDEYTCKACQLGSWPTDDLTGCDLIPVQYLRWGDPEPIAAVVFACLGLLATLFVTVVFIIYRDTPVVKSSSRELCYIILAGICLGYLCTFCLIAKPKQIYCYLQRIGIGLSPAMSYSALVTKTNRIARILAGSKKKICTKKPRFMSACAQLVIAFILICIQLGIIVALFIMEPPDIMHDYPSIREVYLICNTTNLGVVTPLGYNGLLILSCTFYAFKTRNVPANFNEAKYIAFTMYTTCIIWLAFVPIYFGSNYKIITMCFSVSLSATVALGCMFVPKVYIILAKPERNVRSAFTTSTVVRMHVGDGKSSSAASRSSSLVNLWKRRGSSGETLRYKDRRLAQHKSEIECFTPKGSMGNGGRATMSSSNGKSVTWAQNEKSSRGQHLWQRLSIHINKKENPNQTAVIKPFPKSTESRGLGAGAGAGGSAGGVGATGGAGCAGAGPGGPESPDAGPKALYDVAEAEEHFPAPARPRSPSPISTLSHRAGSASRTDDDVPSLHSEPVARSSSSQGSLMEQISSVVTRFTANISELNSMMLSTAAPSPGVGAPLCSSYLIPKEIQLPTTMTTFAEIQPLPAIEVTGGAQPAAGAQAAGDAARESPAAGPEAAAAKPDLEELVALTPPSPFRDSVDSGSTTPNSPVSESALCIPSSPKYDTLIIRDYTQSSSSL
Data set [5] addresses Voltage-gated inwardly rectifying potassium channel KCNH2 (Homo sapiens, UniProt Q12809).
For data set [6], the system named is Rattus norvegicus. Put plainly: Antiallodynic activity in rat spinal nerve ligation model of neuropathic pain assessed as reduction of cold allodynia at 100 mg/kg, po after 3 hrs. It is filed as functional, organism-based. Further details: dose 100 mg/kg. A digest of the protocol: (§3)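 Rat SNL model: tight ligation of L5 spinal nerve distal to DRG. Mechanical and cold allodynia were tested 1 day before and 14 days after surgery, then given orally, and retested at 1, 3 and 5 h. Mechanical allodynia used the wire-mesh-floor method, cold allodynia was scored as %MPE. Gabapentin was the reference (n = 4), test n = 5. Paired t-test versus pre-dose.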

The subject of data set [7] is Rattus norvegicus. Put plainly: Antiallodynic activity in rat spinal nerve ligation model of neuropathic pain assessed as reduction of mechanical allodynia at 100 mg/kg, po after 5 hrs. It is filed as functional, organism-based. Further details: dose 100 mg/kg. A digest of the protocol: as §3
Data set [8] in a line: Oral bioavailability in rat at 10 mg/kg. To be noted: in vivo. The class given is ADME, organism-based. A digest of the protocol: (§4)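 Rat plasma pharmacokinetics after a 10 mg/kg dose, intravenous (n = 4) or oral (n = 3); mean parameters reported.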
The nature of data set [9]: Half life in rat at 10 mg/kg, iv. The class given is ADME, organism-based. More on the design: dose 10 mg/kg, route intravenous. To be noted: in vivo. The procedure, abridged:
as §4

Data set [10] in a line: Tmax in rat at 10 mg/kg, po. The class given is ADME, organism-based. More on the design: dose 10 mg/kg, route oral. To be noted: in vivo. The procedure, abridged:
(§5)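 Rat plasma pharmacokinetics after a single oral dose of 10 mg/kg. The group size was n = 3 rats, and the reported values are group means.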

The nature of data set [11]: Cmax in rat at 10 mg/kg, po. The class given is ADME, organism-based. More on the design: dose 10 mg/kg, route oral. The settings on record: in vivo. A digest of the protocol: as §5
Data set [12] in a line: Half life in rat at 10 mg/kg, po. It is filed as ADME, organism-based. The settings on record: in vivo. More on the design: dose 10 mg/kg, route oral. The procedure, abridged: as §4
A short description of data set [13]: Apparent volume of distribution at steady state in rat at 10 mg/kg, iv. It is filed as ADME, organism-based. To be noted: in vivo, read-out: Vdss(app). Further details: dose 10 mg/kg, route intravenous. The procedure, abridged:
as §4

A short description of data set [14]: Clearance in rat at 10 mg/kg, iv. The class given is ADME, organism-based. More on the design: dose 10 mg/kg, route intravenous. To be noted: in vivo. A digest of the protocol:
as §4

Activity calls are given as the source filed them. No cut-off for these calls is given here.

CYP3A4, sequence (P08684 whole entry): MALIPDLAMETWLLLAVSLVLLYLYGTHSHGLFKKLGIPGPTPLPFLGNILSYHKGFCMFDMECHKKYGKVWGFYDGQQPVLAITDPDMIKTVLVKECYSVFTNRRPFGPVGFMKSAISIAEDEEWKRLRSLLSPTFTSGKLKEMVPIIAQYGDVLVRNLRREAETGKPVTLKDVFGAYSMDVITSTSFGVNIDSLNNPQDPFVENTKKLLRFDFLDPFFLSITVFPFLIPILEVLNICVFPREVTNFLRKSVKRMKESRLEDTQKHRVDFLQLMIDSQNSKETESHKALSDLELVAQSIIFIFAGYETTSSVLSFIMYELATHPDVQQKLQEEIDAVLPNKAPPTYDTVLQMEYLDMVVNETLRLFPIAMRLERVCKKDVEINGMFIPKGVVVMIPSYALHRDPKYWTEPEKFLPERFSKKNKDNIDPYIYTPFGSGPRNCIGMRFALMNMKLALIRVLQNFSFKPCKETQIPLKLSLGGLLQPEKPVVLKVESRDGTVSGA
CYP2D6, sequence (P10635 whole entry): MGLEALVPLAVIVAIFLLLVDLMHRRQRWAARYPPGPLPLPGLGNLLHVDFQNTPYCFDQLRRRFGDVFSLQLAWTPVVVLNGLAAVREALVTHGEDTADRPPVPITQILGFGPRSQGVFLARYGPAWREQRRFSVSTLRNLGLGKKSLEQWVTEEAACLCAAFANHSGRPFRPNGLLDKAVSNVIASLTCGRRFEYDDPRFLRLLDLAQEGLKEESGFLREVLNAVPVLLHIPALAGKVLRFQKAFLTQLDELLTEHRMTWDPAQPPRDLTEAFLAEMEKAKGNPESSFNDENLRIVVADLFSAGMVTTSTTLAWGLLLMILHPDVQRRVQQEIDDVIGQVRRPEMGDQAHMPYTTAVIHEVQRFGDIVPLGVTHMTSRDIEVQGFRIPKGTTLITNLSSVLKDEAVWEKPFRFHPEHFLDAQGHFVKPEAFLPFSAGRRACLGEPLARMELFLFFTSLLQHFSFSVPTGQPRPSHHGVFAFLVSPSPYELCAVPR
CYP2C9, sequence (P11712 whole entry): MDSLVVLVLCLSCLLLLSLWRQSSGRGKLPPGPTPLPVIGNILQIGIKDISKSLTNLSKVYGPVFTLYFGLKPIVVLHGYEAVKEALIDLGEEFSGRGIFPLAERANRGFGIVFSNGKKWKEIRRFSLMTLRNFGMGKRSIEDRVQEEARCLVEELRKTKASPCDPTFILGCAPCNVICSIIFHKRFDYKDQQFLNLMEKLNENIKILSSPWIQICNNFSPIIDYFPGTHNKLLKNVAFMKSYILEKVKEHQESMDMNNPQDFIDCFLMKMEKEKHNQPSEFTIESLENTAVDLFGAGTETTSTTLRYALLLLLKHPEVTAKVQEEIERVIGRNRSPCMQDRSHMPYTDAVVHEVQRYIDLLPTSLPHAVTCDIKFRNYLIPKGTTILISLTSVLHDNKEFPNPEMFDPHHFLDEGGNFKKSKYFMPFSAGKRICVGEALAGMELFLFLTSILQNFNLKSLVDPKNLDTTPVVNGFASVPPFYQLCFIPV
Voltage-gated inwardly rectifying potassium channel KCNH2, sequence (Q12809 whole entry): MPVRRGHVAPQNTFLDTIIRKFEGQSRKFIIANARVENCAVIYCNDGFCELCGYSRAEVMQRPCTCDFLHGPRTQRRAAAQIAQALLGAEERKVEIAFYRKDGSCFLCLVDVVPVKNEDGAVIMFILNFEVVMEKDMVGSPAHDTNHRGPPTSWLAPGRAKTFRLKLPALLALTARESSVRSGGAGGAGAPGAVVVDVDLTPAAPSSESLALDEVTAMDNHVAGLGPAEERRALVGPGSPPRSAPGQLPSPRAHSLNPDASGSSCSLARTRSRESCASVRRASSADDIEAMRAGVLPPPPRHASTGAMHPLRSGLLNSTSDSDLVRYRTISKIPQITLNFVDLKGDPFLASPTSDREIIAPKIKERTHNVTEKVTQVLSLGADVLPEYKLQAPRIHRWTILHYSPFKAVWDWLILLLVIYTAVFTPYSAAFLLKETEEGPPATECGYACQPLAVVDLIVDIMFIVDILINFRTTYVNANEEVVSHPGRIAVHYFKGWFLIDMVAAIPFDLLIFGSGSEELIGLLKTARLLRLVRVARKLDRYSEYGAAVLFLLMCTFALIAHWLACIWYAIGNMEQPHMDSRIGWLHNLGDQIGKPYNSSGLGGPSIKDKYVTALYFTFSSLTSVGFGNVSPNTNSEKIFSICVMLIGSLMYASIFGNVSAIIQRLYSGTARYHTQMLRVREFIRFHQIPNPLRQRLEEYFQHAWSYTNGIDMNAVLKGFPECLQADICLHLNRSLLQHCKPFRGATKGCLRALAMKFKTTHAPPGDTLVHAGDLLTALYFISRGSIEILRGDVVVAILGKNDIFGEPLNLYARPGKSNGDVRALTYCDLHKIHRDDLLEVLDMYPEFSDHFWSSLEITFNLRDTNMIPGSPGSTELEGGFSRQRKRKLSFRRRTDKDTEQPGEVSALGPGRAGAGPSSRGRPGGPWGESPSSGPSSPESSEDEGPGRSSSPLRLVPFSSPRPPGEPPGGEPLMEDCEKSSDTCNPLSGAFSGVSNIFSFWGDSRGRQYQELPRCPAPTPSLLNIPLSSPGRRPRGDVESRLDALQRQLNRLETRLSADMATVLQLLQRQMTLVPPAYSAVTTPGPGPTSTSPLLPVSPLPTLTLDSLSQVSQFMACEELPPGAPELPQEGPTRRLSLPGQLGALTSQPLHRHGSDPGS

`Clc1cccc2nc(C#Cc3ccccn3)ccc12`: the figures for the inhibition in [1] and in data set [2] were 31% and 64.3%, respectively.

On to `CC(C)(C)C(=O)Oc1cccc2nc(C#Cc3ccccn3)ccc12`, for which the figures for the inhibition in [1] and in data set [2] were 17.1% and 62.4%, respectively.

Consider `Clc1cccc2nc(C#Cc3cccnc3)ccc12`, for which the inhibition in data set [1] came to 11.2%; in data set [2], 28.4%.

As for `Fc1cnc(C#Cc2ccc3ccccc3n2)nc1`, the inhibition in data set [1] was determined as 16%; in [2], 15.6%.

Consider `COc1cccc2nc(C#Cc3ccccc3)ccc12`, for which the activity at 10 µM at CYP2D6 was more than 99%; at CYP2C9, 55%; on CYP3A4, 50%. Further, the remaining at 0.5 h, 1 µM in [3] was less than 1%. Also, the inhibition came out at 63.6% in data set [1] and 68% in [2].

`C(#Cc1ccc2ccccc2n1)c1cccnc1`: the inhibition in [1] is 43.9%; in data set [2], 65.8%.

Take `COc1cccc(C#Cc2ccc3ccccc3n2)n1`: the inhibition in data set [1] was 16.6%; in data set [2] it was 48.6%.

`FC(F)(F)c1ccnc(C#Cc2ccc3ccccc3n2)c1`: the figures for the inhibition in data set [1] and in data set [2] were 23.3% and 58%, respectively.

As for `COc1cccc2nc(C#Cc3cccnc3)ccc12`, the remaining at 0.5 h, 1 µM in data set [3] is less than 1%. For the same compound, the inhibition in [1] and in [2] was 67.7% throughout.

Take `FC(F)(F)c1ccc(C#Cc2ccc3ccccc3n2)nc1`: the inhibition in [1] stood at 13%; in [2] it was 50.7%.

Regarding `Brc1cccc2nc(C#Cc3ccccn3)ccc12`, the IC50 in [4] came out at 0.75 µM; in data set [5] it was 22.7 µM. The activity at 10 µM at CYP2D6 was found to be 78%; on CYP2C9 it was 52%; at CYP3A4 it was 56%. The remaining at 0.5 h, 1 µM in data set [3] was 98%. Further, the results for the inhibition in data set [1] and in data set [2] were 56.7% and 77.5%, respectively.

In the case of `C(#Cc1ncccn1)c1ccc2ccccc2n1`, the inhibition in data set [1] is 17.1%; in data set [2], 28.6%.

Consider `Fc1cccc(C#Cc2ccc3ccccc3n2)n1`, for which the inhibition in data set [1] worked out at 29.6%; in [2], 46.9%.

Consider `N#Cc1ccnc(C#Cc2ccc3ccccc3n2)c1`, for which the inhibition in data set [1] is 35.2%; in data set [2], 76.1%.

As to `Brc1cccc2nc(C#Cc3ccccc3)ccc12`, the inhibition was found to be 21.1% in [1] and 20.7% in data set [2].

For `NCC1(CC(=O)O)CCCCC1`, the Activity result with Rattus norvegicus [6] and in the data set on Rattus norvegicus [7] was “Active” throughout.

As to `C(#Cc1ccc2ccccc2n1)c1ccccc1`, the inhibition is 35.9% in data set [1] and 67.7% in data set [2].

As to `FC(F)(F)c1ccnc(C#Cc2ccc3ccccc3n2)n1`, the inhibition turned out to be 17.3% in data set [1] and 15.9% in data set [2].

For the compound `Oc1cccc2nc(C#Cc3cccnc3)ccc12`, the inhibition worked out at 25.2% in data set [1] and 17.6% in data set [2].

For `Cc1ccnc(C#Cc2ccc3ccccc3n2)c1`, the values for the inhibition in [1] and in data set [2] were 21.9% and 66.5%, respectively.

With `FC(F)(F)c1cccnc1C#Cc1ccc2ccccc2n1`, the inhibition stood at 9.49% in [1] and 16.4% in data set [2].

Take `CC(C)(C)C(=O)Oc1cccc2nc(C#Cc3cccnc3)ccc12`: the inhibition in data set [1] was 10.6%; in [2], 28.5%.

Consider `C(#Cc1ccc2ccccc2n1)c1cncnc1`, for which the inhibition in data set [1] was 13.6%; in [2], 22.4%.

On to `Cc1ccc(C#Cc2ccc3ccccc3n2)nc1`, for which the inhibition came out at 29% in data set [1] and 66.3% in [2].

For `CC(C)(C)C(=O)Oc1cccc2nc(C#Cc3ccccc3)ccc12`, the inhibition in data set [1] came out at 24%; in data set [2], 23.8%.

As for `Brc1cccc2nc(C#Cc3cccnc3)ccc12`, the inhibition in [1] turned out to be 22%; in [2] it was 40.1%.

Regarding `Oc1cccc2nc(C#Cc3ccccn3)ccc12`, the inhibition in [1] was found to be 17.4%; in [2], 22.1%.

As for `Cc1cccnc1C#Cc1ccc2ccccc2n1`, the inhibition worked out at 18.9% in data set [1] and 40.1% in data set [2].

For the compound `Fc1ccc(C#Cc2ccc3ccccc3n2)nc1`, the inhibition in data set [1] is 33.9%; in data set [2] it was 63.3%.

In the case of `Fc1cccnc1C#Cc1ccc2ccccc2n1`, the inhibition in data set [1] is 31.3%; in data set [2], 55.2%.

In the case of `Oc1cccc2nc(C#Cc3ccccc3)ccc12`, the inhibition in data set [1] was 18%; in [2] it was 24.3%.

For the compound `N#Cc1cccc(C#Cc2ccc3ccccc3n2)n1`, the inhibition in data set [1] came to 33%; in data set [2], 64.8%.

Regarding `Clc1cccc2nc(C#Cc3ccccc3)ccc12`, the inhibition in data set [1] worked out at 11.7%; in [2], 8.02%.

Take `CCOc1cccc2nc(C#Cc3cccnc3)ccc12`: the inhibition in [1] was 47.2%; in data set [2], 66.6%.

`FC(F)(F)c1cccc(C#Cc2ccc3ccccc3n2)n1`: the inhibition in [1] came to 15.8%; in [2] it was 28.7%.

`C(#Cc1ccc2ccccc2n1)c1ccccn1`: the bioavailability in data set [8] amounted to 15.9%. The half-life in [9] stood at 48.5 min; in data set [12], 58.2 min. The Tmax in data set [10] is 10 min. For the same compound, the activity at 10 µM was 98% at CYP2D6, more than 99% at CYP2C9 and 77% on CYP3A4. Further, the Activity entry in the data set with Rattus norvegicus [6] and with Rattus norvegicus [7] was “Active” throughout. Besides, the remaining at 0.5 h, 1 µM in data set [3] turned out to be 88%. Also, in [11], the Cmax is 430 ng/mL. Further, the Vd in data set [13] amounted to 1.27 L/kg. For the same compound, the values for the inhibition in data set [1] and in [2] were 58.8% and 76.7%, respectively. Moreover, the clearance in [14] amounted to 84.9 mL/min/kg.
